According to ChEMBL document CHEMBL1135880, “Synthesis and X-ray studies of chiral allosteric modifiers of hemoglobin” (J Med Chem, 2002):

Legend:
[1] = target: T1, Hemoglobin HbA (Homo sapiens) (UniProt P69905+P68871); assay: Ratio of […] (P50 control value with no effector present 5.0 mmHg, in case of DMSO is 4.7 mmHg ); assay type: functional
[2] = target: T1, Hemoglobin HbA (Homo sapiens); assay: Ability to right-shift the oxygen equilibrium curves (OECs) quantified by ability to increase in P50 at which Hb was 50% saturated with oxygen in the presence of the effector at the concentration of 5 mM.; assay type: functional
In short: (§1)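 Human whole blood; DMSO stock 200 mM, final 5 mM effector, DMSO-only control. Duplicate samples equilibrated ~10 min at 37 °C in tonometers against gas mixtures of 2.95%, 5.85% and 8.75% O2 with 5.8% CO2, balance N2. pO2 and sO2 read on blood gas analyzer and co-oximeter. P50 and n50 from nonlinear regression; ΔP50 = P50 effector − P50 control.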

[3] = target: T1, Hemoglobin HbA (Homo sapiens); assay: The Hill coefficient at 50% saturation (n50) between 40 and 60% oxygen saturation (n50 control value with no effector present, 2.7).; assay type: protein-complex assay
[4] = target: T1, Hemoglobin HbA (Homo sapiens); assay: Ability to right-shift the oxygen equilibrium curves (OECs) quantified by ability to increase in P50 at which Hb was 50% saturated with oxygen in the […] of the effector.; assay type: functional
[5] = target: T1, Hemoglobin HbA (Homo sapiens); assay: Ability to right-shift the oxygen equilibrium curves (OECs) quantified by ability to increase in P50 in whole blood analyses.; assay type: functional, tissue-based; in short: as §1
[6] = target: T1, Hemoglobin HbA (Homo sapiens); assay: The Hill coefficient at 50% saturation (n50) in the presence of effector.; assay type: protein-complex assay; in short: as §1
[7] = target: T1, Hemoglobin HbA (Homo sapiens); assay: Oxygen pressure in mmHg at which Hb is 50% saturated with oxygen at 50-60 uM heme concentration and in the presence of 0.5 mM effector.; assay type: functional
[8] = target: T1, Hemoglobin HbA (Homo sapiens); assay: The difference in the partial pressure of oxygen at 50% saturated Hb; assay type: functional; in short: as §1
[9] = target: T1, Hemoglobin HbA (Homo sapiens); assay: Ability to right-shift the oxygen equilibrium curves (OECs) quantified by ability to increase in P50 at which Hb was 50% saturated with oxygen in the […] of the effector at the concentration of 5 mM.; assay type: functional; in short: as §1

T1 sequence (P68871 2-147 partner limits assumed): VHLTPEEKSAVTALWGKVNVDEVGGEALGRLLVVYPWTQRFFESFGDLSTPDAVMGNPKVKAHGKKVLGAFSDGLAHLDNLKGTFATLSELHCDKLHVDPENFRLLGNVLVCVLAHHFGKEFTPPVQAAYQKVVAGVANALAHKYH
T1 sequence (P69905 2-142 limits assumed): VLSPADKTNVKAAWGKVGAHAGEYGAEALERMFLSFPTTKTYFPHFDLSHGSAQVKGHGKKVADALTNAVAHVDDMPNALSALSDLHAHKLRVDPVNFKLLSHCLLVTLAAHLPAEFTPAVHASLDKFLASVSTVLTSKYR

P50e / P50c [1]	P50e [2]	Hill coefficient (n50) [3]	P50e [4]	P50c [5]	n50e [6]	P50e [7]	Delta P50 [8]	P50e [9]	SMILES
1.2	29 mmHg	2.3	27.2 mmHg	28.3 mmHg	2.7	5.8 mmHg	-0.2	–	Cc1cc(C)cc(NC(=O)Cc2ccc(OC3(C(=O)N[C@@H](CCCCN)C(=O)O)CCCC3)cc2)c1
1.9	45.5 mmHg	2.8	44.8 mmHg	24.5 mmHg	2.1	9.5 mmHg	20.6	–	CSCC[C@@H](NC(=O)C1(Oc2ccc(CC(=O)Nc3cc(C)cc(C)c3)cc2)CCCC1)C(=O)O
2.9	41.1 mmHg	2.6	39.7 mmHg	27.5 mmHg	2.2	14.3 mmHg	12.9	–	Cc1cc(C)cc(NC(=O)Cc2ccc(OC3(C(=O)N[C@@H](C(=O)O)C(C)O)CCCC3)cc2)c1 (some centres not stated)
2.8	57.3 mmHg	2.6	56.6 mmHg	26.7 mmHg	1.9	13.9 mmHg	30.2	–	Cc1cc(C)cc(NC(=O)Cc2ccc(OC3(C(=O)N[C@@H](C(=O)O)C(C)C)CCCC3)cc2)c1
2.1	46.2 mmHg	2.7	42.8 mmHg	26.8 mmHg	2.1	10.5 mmHg	17.6	–	Cc1cc(C)cc(NC(=O)Cc2ccc(OC3(C(=O)N[C@@H](C)C(=O)O)CCCC3)cc2)c1
3.4	44.7 mmHg	2.6	38.7 mmHg	26.2 mmHg	2.3	17.1 mmHg	15.5	–	Cc1cc(C)cc(NC(=O)Cc2ccc(OC3(C(=O)N[C@@H](CO)C(=O)O)CCCC3)cc2)c1
1.7	49.8 mmHg	2.6	48.1 mmHg	28.7 mmHg	1.9	8.2 mmHg	20.3	–	Cc1cc(C)cc(NC(=O)Cc2ccc(OC3(C(=O)N[C@H](Cc4ccccc4)C(=O)O)CCCC3)cc2)c1
4.7	82.6 mmHg	2.3	80 mmHg	29.8 mmHg	1.5	–	51.5	–	Cc1cc(C)cc(NC(=O)Cc2ccc(OC(C)(C)C(=O)O)cc2)c1
2.4	52.6 mmHg	2.6	50 mmHg	26.2 mmHg	2.1	12 mmHg	25.1	–	Cc1cc(C)cc(NC(=O)Cc2ccc(OC3(C(=O)NCC(=O)O)CCCC3)cc2)c1
2.3	34 mmHg	2.6	31.1 mmHg	27.1 mmHg	2.1	11.2 mmHg	5.4	–	Cc1cc(C)cc(NC(=O)Cc2ccc(OC3(C(=O)N[C@H](CO)C(=O)O)CCCC3)cc2)c1
2.7	42.5 mmHg	2.7	41.1 mmHg	24.8 mmHg	2.3	13.5 mmHg	17	–	Cc1cc(C)cc(NC(=O)Cc2ccc(OC3(C(=O)N4CCC[C@H]4C(=O)O)CCCC3)cc2)c1
4.3	71.3 mmHg	2.7	70.6 mmHg	29.4 mmHg	1.8	21.3 mmHg	41.5	–	Cc1cc(C)cc(NC(=O)Cc2ccc(OC3(C(=O)N[C@@H](CC(C)C)C(=O)O)CCCC3)cc2)c1
2.5	40.6 mmHg	2.6	38.9 mmHg	26.5 mmHg	2.3	12.3 mmHg	13.2	–	CC[C@@H](C)[C@@H](NC(=O)C1(Oc2ccc(CC(=O)Nc3cc(C)cc(C)c3)cc2)CCCC1)C(=O)O
3.6	56.8 mmHg	2.6	50.7 mmHg	27.1 mmHg	2.3	18.1 mmHg	26.6	–	CSCC[C@H](NC(=O)C1(Oc2ccc(CC(=O)Nc3cc(C)cc(C)c3)cc2)CCCC1)C(=O)O
7.4	48.8 mmHg	2.3	47.2 mmHg	27.9 mmHg	2	37 mmHg	20.2	–	Cc1cc(C)cc(NC(=O)Cc2ccc(OC3(C(=O)N[C@@H](Cc4ccc5[nH]ccc5c4)C(=O)O)CCCC3)cc2)c1
4.5	28.2 mmHg	2.5	27.6 mmHg	27.5 mmHg	2.5	22.4 mmHg	0.4	–	Cc1cc(C)cc(NC(=O)Cc2ccc(OC3(C(=O)N[C@H](CCCCNC(=O)OCc4ccccc4)C(=O)O)CCCC3)cc2)c1
5.9	45 mmHg	2.4	39.5 mmHg	28.3 mmHg	2.1	29.5 mmHg	14	–	Cc1cc(C)cc(NC(=O)Cc2ccc(OC3(C(=O)N[C@@H](CCCCNC(=O)OCc4ccccc4)C(=O)O)CCCC3)cc2)c1
2.6	67.5 mmHg	2.7	64.1 mmHg	27.4 mmHg	1.8	12.4 mmHg	38.4	–	Cc1cc(C)cc(NC(=O)Cc2ccc(OC3(C(=O)N[C@@H](Cc4ccccc4)C(=O)O)CCCC3)cc2)c1
8.6	33.3 mmHg	2.1	30.6 mmHg	24.8 mmHg	2.3	43 mmHg	7.2	–	Cc1cc(C)cc(NC(=O)Cc2ccc(OC3(C(=O)N[C@H](CSCc4ccccc4)C(=O)O)CCCC3)cc2)c1
3.2	55.3 mmHg	2.6	50.2 mmHg	26.2 mmHg	1.9	16.1 mmHg	26.6	–	Cc1cc(C)cc(NC(=O)Cc2ccc(OC3(C(=O)N[C@H](CC(=O)O)C(=O)O)CCCC3)cc2)c1
3.4	51.4 mmHg	2.6	50.1 mmHg	28.3 mmHg	2	16.8 mmHg	22.5	–	Cc1cc(C)cc(NC(=O)Cc2ccc(OC3(C(=O)N[C@H](CCC(=O)O)C(=O)O)CCCC3)cc2)c1
2.8	52.1 mmHg	2.6	50.3 mmHg	29.4 mmHg	1.7	13.8 mmHg	21.9	–	Cc1cc(C)cc(NC(=O)Cc2ccc(OC3(C(=O)N[C@H](C)C(=O)O)CCCC3)cc2)c1
1.9	42.6 mmHg	2.6	41.9 mmHg	27.1 mmHg	2.3	9.4 mmHg	15.2	–	Cc1cc(C)cc(NC(=O)Cc2ccc(OC3(C(=O)N[C@H](CC(C)C)C(=O)O)CCCC3)cc2)c1
7.4	49.9 mmHg	2.1	–	28.7 mmHg	2.1	37.1 mmHg	20	47.5 mmHg	Cc1cc(C)cc(NC(=O)Cc2ccc(OC3(C(=O)N[C@H](Cc4ccc5[nH]ccc5c4)C(=O)O)CCCC3)cc2)c1
5.1	74.7 mmHg	2.4	67.7 mmHg	28.9 mmHg	1.7	–	42.3	–	Cc1cc(C)cc(NC(=O)Cc2ccc(OC3(C(=O)O)CCCC3)cc2)c1
1.6	28.6 mmHg	2.4	26.7 mmHg	28.3 mmHg	2.7	8.1 mmHg	-0.6	–	Cc1cc(C)cc(NC(=O)Cc2ccc(OC3(C(=O)N[C@H](CCCCN)C(=O)O)CCCC3)cc2)c1
9.7	49 mmHg	2.3	47 mmHg	27.2 mmHg	2	48.6 mmHg	20.8	–	Cc1cc(C)cc(NC(=O)Cc2ccc(OC3(C(=O)N[C@H](Cc4ccc(O)cc4)C(=O)O)CCCC3)cc2)c1
2.6	54.8 mmHg	2.7	53.9 mmHg	25.7 mmHg	2	13 mmHg	28.6	–	Cc1cc(C)cc(NC(=O)Cc2ccc(OC3(C(=O)N[C@H](C(=O)O)C(C)C)CCCC3)cc2)c1
